According to ChEMBL document CHEMBL1153575, “Synthesis and in vitro anticancer activity of 2,4-azolidinedione-acetic acids derivatives” (2009):

Assays:
Format in all cases: functional
[1] = tested on: NCI-H23; assay: Growth inhibition of human NCI-H23 cells after 48 hrs by sulforhodamine B assay; conditions: NCI-H23, 48 h
How it was run: (§1)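 Five-concentration assay in about 60 human tumour lines, using 10-fold dilutions from 10^-4 to 10^-8 M with 48 h continuous exposure and an SRB protein endpoint. Percent growth at each level comes from time-zero, untreated-control and treated absorbances. GI50 is 50% lower net protein increase than control. Values beyond the tested range are given as greater or less than the extreme concentration.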

[2] = tested on: SR; assay: Growth inhibition of human SR cells after 48 hrs by sulforhodamine B assay; conditions: for TGI: read-out: pTGI (converted); how it was run: as §1
[3] = tested on: NCI-H460; assay: Cytotoxicity against human NCI-H460 cells assessed as cell growth at 100 uM after 48 hrs by sulforhodamine B assay; conditions: NCI-H460, 48 h, read-out: Activity
How it was run: (§2)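 Primary one-dose screen on a three-line panel (MCF7 breast, NCI-H460 lung, SF-268 CNS) at 10^-4 M. Cells were preincubated 24–48 h before a single addition of the agent, followed by 48 h incubation. Endpoint was SRB protein staining, reported as percent growth versus untreated controls.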

[4] = tested on: MDA-MB-231; assay: Growth inhibition of human MDA-MB-231 cells after 48 hrs by sulforhodamine B assay; conditions: MDA-MB-231, 48 h; for TGI: read-out: pTGI (converted); how it was run: as §1
[5] = Growth inhibition of human Hs 578T cells after 48 hrs by sulforhodamine B assay; conditions: for CC50: read-out: pLC50 (the source's name) (converted); for TGI: read-out: pTGI (converted); how it was run: as §1
[6] = tested on: SF-268; assay: Cytotoxicity against human SF268 cells assessed as cell growth at 100 uM after 48 hrs by sulforhodamine B assay; conditions: SF-268, 48 h, read-out: Activity; how it was run: as §2
[7] = tested on: MCF7; assay: Cytotoxicity against human MCF7 cells assessed as cell growth at 100 uM after 48 hrs by sulforhodamine B assay; conditions: MCF7, 48 h, read-out: Activity; how it was run: as §2
[8] = tested on: A498; assay: Growth inhibition of human A498 cells after 48 hrs by sulforhodamine B assay; conditions: A498, 48 h; how it was run: as §1
[9] = tested on: RPMI-8226; assay: Cytotoxicity against human RPMI8226 cells assessed as cell growth at 10 uM after 48 hrs by sulforhodamine B assay; conditions: RPMI-8226, 48 h, read-out: Activity
How it was run: (§3)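 Single-dose primary screen at 10^-5 M (final) across a panel of about 60 human tumour cell lines. Cells were inoculated and preincubated 24–48 h, then the compound was added once and incubated a further 48 h. Protein was stained with sulforhodamine B and read spectrophotometrically. Percent growth is given relative to untreated control cells.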

[10] = tested on: SR; assay: Cytotoxicity against human SR cells assessed as cell growth at 10 uM after 48 hrs by sulforhodamine B assay; conditions: read-out: Activity; how it was run: as §3
[11] = tested on: TK-10; assay: Cytotoxicity against human TK10 cells assessed as cell growth at 10 uM after 48 hrs by sulforhodamine B assay; conditions: TK-10, 48 h, read-out: Activity; how it was run: as §3
[12] = tested on: ACHN; assay: Cytotoxicity against human ACHN cells assessed as cell growth at 10 uM after 48 hrs by sulforhodamine B assay; conditions: read-out: Activity; how it was run: as §3
[13] = tested on: UO-31; assay: Cytotoxicity against human UO31 cells assessed as cell growth at 10 uM after 48 hrs by sulforhodamine B assay; conditions: UO-31, 48 h, read-out: Activity; how it was run: as §3
[14] = Cytotoxicity against human IGROV cells assessed as cell growth at 10 uM after 48 hrs by sulforhodamine B assay; conditions: read-out: Activity; how it was run: as §3
[15] = tested on: MOLT-4; assay: Growth inhibition of human MOLT4 cells after 48 hrs by sulforhodamine B assay; conditions: MOLT-4, 48 h; how it was run: as §1
[16] = tested on: TK-10; assay: Growth inhibition of human TK10 cells after 48 hrs by sulforhodamine B assay; conditions: TK-10, 48 h; how it was run: as §1
[17] = tested on: HOP-62; assay: Growth inhibition of human HOP62 cells after 48 hrs by sulforhodamine B assay; conditions: HOP-62, 48 h; how it was run: as §1
[18] = tested on: RPMI-8226; assay: Growth inhibition of human RPMI8226 cells after 48 hrs by sulforhodamine B assay; conditions: RPMI-8226, 48 h; how it was run: as §1
[19] = tested on: HL-60(TB); assay: Growth inhibition of human HL-60(TB) cells after 48 hrs by sulforhodamine B assay; conditions: HL-60, 48 h
How it was run: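 Cells inoculated and preincubated 24–48 h in microtiter plates, then exposed continuously for 48 h to five 10-fold dilutions from 10^-4 to 10^-8 M. End point by sulforhodamine B protein staining, read spectrophotometrically against untreated controls and time-zero absorbance. Percent growth computed per concentration; GI50 taken where [(Ti−Tz)/(C−Tz)]×100 = 50, expressed as log molar value.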

[20] = tested on: NCI-H226; assay: Growth inhibition of human NCI-H226 cells after 48 hrs by sulforhodamine B assay; conditions: NCI-H226, 48 h; how it was run: as §1
[21] = tested on: PC-3; assay: Growth inhibition of human PC3 cells after 48 hrs by sulforhodamine B assay; conditions: PC-3, 48 h; how it was run: as §1
[22] = tested on: U-251; assay: Growth inhibition of human U251 cells after 48 hrs by sulforhodamine B assay; conditions: U-251, 48 h; how it was run: as §1
[23] = tested on: SF-268; assay: Growth inhibition of human SF268 cells after 48 hrs by sulforhodamine B assay; conditions: SF-268, 48 h; how it was run: as §1
[24] = tested on: SK-OV-3; assay: Growth inhibition of human SKOV3 cells after 48 hrs by sulforhodamine B assay; conditions: SK-OV-3, 48 h; how it was run: as §1
[25] = tested on: SN12C; assay: Growth inhibition of human SN12C cells after 48 hrs by sulforhodamine B assay; how it was run: as §1
[26] = tested on: OVCAR-4; assay: Growth inhibition of human OVCAR4 cells after 48 hrs by sulforhodamine B assay; conditions: OVCAR-4, 48 h; how it was run: as §1
[27] = tested on: SF-539; assay: Growth inhibition of human SF539 cells after 48 hrs by sulforhodamine B assay; conditions: SF-539, 48 h; how it was run: as §1
[28] = tested on: SNB-; assay: Growth inhibition of human SNB cells after 48 hrs by sulforhodamine B assay; how it was run: as §1
[29] = tested on: CCRF-CEM; assay: Growth inhibition of human CCRF-CEM cells after 48 hrs by sulforhodamine B assay; how it was run: as §1
[30] = tested on: LOX IMVI; assay: Growth inhibition of human LOXIMVI cells after 48 hrs by sulforhodamine B assay; how it was run: as §1
[31] = tested on: HOP-92; assay: Growth inhibition of human HOP92 cells after 48 hrs by sulforhodamine B assay; conditions: HOP-92, 48 h; how it was run: as §1
[32] = tested on: OVCAR-5; assay: Cytotoxicity against human OVCAR5 cells assessed as cell growth at 10 uM after 48 hrs by sulforhodamine B assay; conditions: OVCAR-5, 48 h, read-out: Activity; how it was run: as §3
[33] = tested on: HCT-116; assay: Cytotoxicity against human HCT116 cells assessed as cell growth at 10 uM after 48 hrs by sulforhodamine B assay; conditions: HCT-116, 48 h, read-out: Activity; how it was run: as §3
[34] = tested on: CAKI-1; assay: Cytotoxicity against human Caki1 cells assessed as cell growth at 10 uM after 48 hrs by sulforhodamine B assay; conditions: CAKI-1, 48 h, read-out: Activity; how it was run: as §3
[35] = read-out: pLC50 (the source's name) (converted)

`O=C(CN1C(=O)N/C(=C\C=C\c2ccccc2)C1=O)Nc1ccc(Cl)cc1` gave a GI50 [1] of 31.6 µM, an LC50 [1] of over 100 µM and a TGI ([1]; read-out: pTGI (converted)) of over 100 µM. For the same compound, the GI50 [2] was 33.9 µM, the LC50 [2] was over 100 µM and the TGI [2] was over 100 µM. It also gave a growth at 100 µM [3] of 17%, a GI50 [4] of 26.3 µM and an LC50 [4] of over 100 µM. The TGI [4] was over 100 µM, the GI50 [5] was 21.9 µM and the CC50 [5] was over 100 µM. It also gave a TGI [5] of 52.5 µM, a growth at 100 µM [6] of 39% and a growth at 100 µM [7] of 7%. The GI50 [8] was 17.8 µM, the CC50 [8, 35] was 77.6 µM and the TGI ([8]; read-out: pTGI (converted)) was 37.2 µM.
`O=C(CN1C(=O)N/C(=C\C=C\c2ccccc2)C1=O)Nc1ccccc1C(F)(F)F` showed a growth at 10 µM [9] of 26.6%.
Work on `NS(=O)(=O)c1ccc(NC(=O)CC2NC(=O)NC2=O)cc1` (stereo not given) yielded a growth at 10 µM [10] of 68.3%.
In the case of `O=C(CN1C(=O)S/C(=C\C=C\c2ccccc2)C1=O)Nc1ccccc1C(F)(F)F`, the growth at 10 µM [11] was 62.5%.
Compound `O=C(CN1C(=O)N/C(=C\c2ccccc2)C1=O)Nc1ccc(Cl)cc1` has a growth at 10 µM [12] of 1.51%, a growth at 10 µM [13] of -83.1% and a growth at 10 µM [14] of -3.51%.
`O=C(CN1C(=O)N/C(=C\c2ccc(Cl)cc2)C1=O)Nc1ccc(Cl)cc1` gave a GI50 [15] of 11 µM, a CC50 [15, 35] of 72.4 µM and a TGI ([15]; read-out: pTGI (converted)) of 28.2 µM. It also gave a GI50 [16] of 17 µM, a CC50 [16, 35] of over 100 µM and a TGI ([16]; read-out: pTGI (converted)) of 42.7 µM. The GI50 [17] was 15.1 µM, the LC50 [17] was over 100 µM and the TGI ([17]; read-out: pTGI (converted)) was 43.7 µM. For the same compound, the GI50 [18] was 20.9 µM, the LC50 [18] was over 100 µM and the TGI ([18]; read-out: pTGI (converted)) was 67.6 µM. The GI50 [2] was 7.08 µM, the LC50 [2] was over 100 µM and the TGI [2] was 67.6 µM. The GI50 [19] was 19.5 µM, the CC50 [19, 35] was over 100 µM and the TGI ([19]; read-out: pTGI (converted)) was 46.8 µM. For the same compound, the GI50 [20] was 15.8 µM, the CC50 [20, 35] was over 100 µM and the TGI ([20]; read-out: pTGI (converted)) was 44.7 µM. For the same compound, the GI50 [21] was 18.6 µM, the CC50 [21, 35] was over 100 µM and the TGI ([21]; read-out: pTGI (converted)) was 46.8 µM. It also gave a GI50 [4] of 16.2 µM, an LC50 [4] of over 100 µM and a TGI [4] of 42.7 µM. The GI50 [22] was 14.8 µM, the LC50 [22] was 60.3 µM and the TGI ([22]; read-out: pTGI (converted)) was 29.5 µM. The GI50 [23] was 10.5 µM, the CC50 [23, 35] was 85.1 µM and the TGI ([23]; read-out: pTGI (converted)) was 29.5 µM. It also gave a GI50 [5] of 10.7 µM, a CC50 [5] of over 100 µM and a TGI [5] of 38 µM. The GI50 [24] was 19.5 µM, the LC50 [24] was over 100 µM and the TGI ([24]; read-out: pTGI (converted)) was 51.3 µM. The GI50 [25] was 17 µM, the LC50 [25] was over 100 µM and the TGI ([25]; read-out: pTGI (converted)) was 47.9 µM. It also gave a GI50 [26] of 13.2 µM, a CC50 [26, 35] of over 100 µM and a TGI ([26]; read-out: pTGI (converted)) of 64.6 µM. For the same compound, the GI50 [27] was 16.6 µM, the CC50 [27, 35] was 89.1 µM and the TGI ([27]; read-out: pTGI (converted)) was 38.9 µM. The GI50 [28] was 13.2 µM, the CC50 [28, 35] was over 100 µM and the TGI ([28]; read-out: pTGI (converted)) was 36.3 µM. The GI50 [29] was 14.8 µM, the LC50 [29] was 67.6 µM and the TGI ([29]; read-out: pTGI (converted)) was 31.6 µM. The GI50 [30] was 15.5 µM, the CC50 [30, 35] was 66.1 µM and the TGI ([30]; read-out: pTGI (converted)) was 32.4 µM. The GI50 [31] was 17.4 µM, the LC50 [31] was over 100 µM and the TGI ([31]; read-out: pTGI (converted)) was 50.1 µM.
In the case of `NS(=O)(=O)c1ccc(NC(=O)CN2C(=O)CNC2=O)cc1`, the growth at 10 µM [13] was 26%.
Compound `O=C(CN1C(=O)S/C(=C\c2ccc(Cl)cc2)C1=O)Nc1ccccc1C(F)(F)F` has a growth at 10 µM [13] of 75.8%.
For `CN(C)c1ccc(/C=C2\SC(=O)N(CC(=O)Nc3ccccc3C(F)(F)F)C2=O)cc1`, the growth at 10 µM [10] was 45.8%.
With `COc1ccc(/C=C2\NC(=O)N(CC(=O)Nc3nccs3)C2=O)cc1` the growth at 10 µM [32] was 76.5%.
For `CN(C)c1ccc(/C=C2\NC(=O)N(CC(=O)Nc3ccccc3C(F)(F)F)C2=O)cc1`, the growth at 10 µM [33] was 31%.
With `NS(=O)(=O)c1ccc(NC(=O)CC2SC(=O)NC2=O)cc1` (stereo not given) the growth at 10 µM [34] was 54.2%.
